Read-outs that look alike come from different tables or passages of the source. Marks after values point to notes of the source that are not given here.
Experiments:
[1] = Safety of initial single dose semaglutide 10 µg/kg; assay type: in vivo, human
How it was run: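 Initial cohort received a single weight-based dose, with ESRD subjects dosed 1–24 h after haemodialysis. Safety was judged from reported AEs, serious AEs, and gastrointestinal frequency and severity. Hypoglycaemia was classed as major, minor or symptoms-only by ability to self-treat and a 3.1 mmol/L plasma glucose cut-off. This cohort was evaluated for safety only and excluded from pharmacokinetic analysis.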

[2] = assay type: in vivo, human; conditions: for AUC∞ estimated ratio (95% CI): unadjusted ANCOVA; for C max estimated ratio (90% CI): unadjusted; for t ½: geometric mean (CV%)
[3] = Safety and tolerability of single dose semaglutide 0.5 mg; assay type: in vivo, human; conditions: single SC 0.5 mg
How it was run: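 Single 0.5 mg subcutaneous injection into the thigh by pen. ESRD subjects were dosed 1–24 h after haemodialysis, with no dialysis for 48 h after. Monitoring covered AEs, physical exam, ECG, vital signs, plasma glucose and clinical labs (biochemistry, haematology, urinalysis). TEAEs counted from dosing day to follow-up +14 days (~5 weeks). Hypoglycaemia: major = unable to self-treat; minor = self-treated with glucose <3.1 mmol/L. Descriptive statistics.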

[4] = cited from earlier work
[5] = single dose 10 µg/kg, six subjects
[6] = ESRD vs normal, adjusted for age, sex, log(weight), single SC 0.5 mg
[7] = mild RI vs normal, adjusted for age, sex, log(weight), single SC 0.5 mg
[8] = moderate RI vs normal, adjusted for age, sex, log(weight), single SC 0.5 mg
[9] = severe RI vs normal, adjusted for age, sex, log(weight), single SC 0.5 mg

CC[C@H](C)[C@H](NC(=O)[C@H](Cc1ccccc1)NC(=O)[C@H](CCC(=O)O)NC(=O)[C@H](CCCCNC(=O)COCCOCCNC(=O)COCCOCCNC(=O)CC[C@H](NC(=O)CCCCCCCCCCCCCCCCC(=O)O)C(=O)O)NC(=O)[C@H](C)NC(=O)[C@H](C)NC(=O)[C@H](CCC(N)=O)NC(=O)CNC(=O)[C@H](CCC(=O)O)NC(=O)[C@H](CC(C)C)NC(=O)[C@H](Cc1ccc(O)cc1)NC(=O)[C@H](CO)NC(=O)[C@H](CO)NC(=O)[C@@H](NC(=O)[C@H](CC(=O)O)NC(=O)[C@H](CO)NC(=O)[C@@H](NC(=O)[C@H](Cc1ccccc1)NC(=O)[C@@H](NC(=O)CNC(=O)[C@H](CCC(=O)O)NC(=O)C(C)(C)NC(=O)[C@@H](N)Cc1cnc[nH]1)[C@@H](C)O)[C@@H](C)O)C(C)C)C(=O)N[C@@H](C)C(=O)N[C@@H](Cc1c[nH]c2ccccc12)C(=O)N[C@@H](CC(C)C)C(=O)N[C@H](C(=O)N[C@@H](CCCNC(=N)N)C(=O)NCC(=O)N[C@@H](CCCNC(=N)N)C(=O)NCC(=O)O)C(C)C [semaglutide, Semaglutide]
tolerability as starting dose ([1]; single dose 10 µg/kg (0.7–1.2 mg), six subjects (three severe RI, three ESRD)): not considered a tolerable starting dose | minor or symptoms-only hypoglycemia [1, 5]: three experienced minor or symptoms-only hypoglycemia | significant nausea and/or vomiting [1, 5]: five experienced significant nausea and/or vomiting | AUC48 ratio (ESRD group/normal renal function group), adjusted ([2]; 0–48 h, without hemodialysis, adjusted for age, sex, body weight, (90% CI)): 0.81 | AUC48–96 ratio (ESRD group/normal renal function group), adjusted ([2]; 48–96 h, with hemodialysis, adjusted for age, sex, body weight, (90% CI)): 0.93 | effect of hemodialysis on pharmacokinetics ([2]; ESRD group, AUC48 vs AUC48–96 ratios): hemodialysis did not appear to affect the pharmacokinetics | AUC∞ estimated ratio (95% CI) ([2]; ESRD vs normal renal function, single SC 0.5 mg): 0.99 (0.82–1.19) | AUC∞ estimated ratio (95% CI), adjusted analysis [2, 6]: 1.10 (0.94–1.28) | C max estimated ratio (90% CI), adjusted analysis [2, 6]: 0.82 (0.66–1.01) | C max estimated ratio (90% CI) ([2]; ESRD vs normal, single SC 0.5 mg): 0.72 (0.57–0.91) | t ½ ([2]; ESRD, single SC 0.5 mg, n=9): 243 (19)^b h | C max lower in subjects with RI than in subjects with normal renal function ([2]; all RI groups, adjusted for age, sex, log(weight), single SC 0.5 mg): 10–20% | AUC∞ estimated ratio (95% CI) ([2]; mild RI vs normal renal function, single SC 0.5 mg): 1.01 (0.83–1.21) | AUC∞ estimated ratio (95% CI), adjusted analysis [2, 7]: 0.99 (0.85–1.16) | C max estimated ratio (90% CI), adjusted analysis [2, 7]: 0.90 (0.73–1.11) | C max estimated ratio (90% CI) ([2]; mild RI vs normal, single SC 0.5 mg): 0.95 (0.76–1.20) | t ½ ([2]; mild RI, single SC 0.5 mg, n=9): 169 (14)^b h | mean C max across the other groups ([2]; mild, moderate and severe RI groups, single SC 0.5 mg): 9.0 to 9.8 nM | AUC∞ estimated ratio (95% CI) ([2]; moderate RI vs normal renal function, single SC 0.5 mg): 1.15 (0.96–1.38) | AUC∞ estimated ratio (95% CI), adjusted analysis [2, 8]: 1.07 (0.91–1.27) | C max estimated ratio (90% CI), adjusted analysis [2, 8]: 0.79 (0.64–0.99) | C max estimated ratio (90% CI) ([2]; moderate RI vs normal, single SC 0.5 mg): 0.88 (0.70–1.10) | t ½ ([2]; moderate RI, single SC 0.5 mg, n=10): 201 (14)^c h | t max range across the groups ([2]; range of group medians, single SC 0.5 mg): 24 to 51 h | AUC∞ estimated ratio (95% CI) ([2]; severe RI vs normal renal function, single SC 0.5 mg): 1.22 (1.02–1.47) | AUC∞ estimated ratio (95% CI), adjusted analysis [2, 9]: 1.13 (0.97–1.32) | C max estimated ratio (90% CI), adjusted analysis [2, 9]: 0.86 (0.70–1.06) | C max estimated ratio (90% CI) ([2]; severe RI vs normal, single SC 0.5 mg): 0.95 (0.75–1.19) | increase in exposure ([2]; subjects with CLCR 10 mL/min versus CLCR 90 mL/min, from slope −0.06): 14% | vital signs, electrocardiogram, physical examinations, clinical laboratory assessments ([3]; all groups): No clinically significant values or appreciable changes | serious or severe TEAEs ([3]; all groups, n=56): none were serious or severe | minor hypoglycemia ([3]; moderate RI and ESRD groups): one subject with moderate RI and one with ESRD experienced minor hypoglycemia | symptoms-only hypoglycemia ([3]; moderate RI group): two subjects in the moderate RI group experienced symptoms-only hypoglycemia | major hypoglycemic events ([3]; one subject with severe RI without type 2 diabetes): two major hypoglycemic events | t ½ in humans [4]: approximately 1 week

Source: paper PMC5648736 (Clinical Pharmacokinetics, 2017)
